17 compounds from ChEMBL document CHEMBL4665651, “Design, synthesis, and biological evaluation of some novel 4-aminoquinazolines as Pan-PI3K inhibitors” (Bioorg Med Chem, 2019) can be followed below.

Where only a bound is given, the exact number is not on record here.

For one experiment, the system named is MCF7. Put plainly: Antiproliferative activity against human MCF7 cells assessed as reduction in cell viability incubated for 72 hrs by SRB assay. The experiment is classed as functional, cell-based. The note with it: MCF7, 72 h. The method, boiled down: (§1)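 Cell lines grown at 37 °C in 5% CO₂: A549 in RPMI1640, MCF-7 in DMEM, each with 10% FBS plus penicillin/streptomycin/amphotericin B. Cells exposed to a range of compound concentrations for 72 h, then TCA-fixed and SRB-stained. Growth inhibition = 100 − 100×(OD sample − OD day 0)/(OD negative control − OD day 0). IC50 from non-linear regression of percent growth against concentration.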

For a further experiment, the system named is HCT-116. Kind of experiment: Antiproliferative activity against human HCT-116 cells assessed as reduction in cell viability incubated for 72 hrs by SRB assay. Type of experiment: functional, cell-based. The note with it: HCT-116, 72 h.
A further experiment concerns A549. Kind of experiment: Antiproliferative activity against human A549 cells assessed as reduction in cell viability incubated for 72 hrs by SRB assay. Type of experiment: functional, cell-based. The following applies: A549, 72 h. The method, boiled down:
as §1

The target of experiment [1] is Epidermal growth factor receptor (Homo sapiens, UniProt P00533). Kind of experiment: Inhibition of EGFR (unknown origin) using FAM-labeled peptide as substrate incubated for 10 mins followed by substrate addition and measured after 1 hr by mobility shift assay. The method, boiled down:
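Mobility shift assay in 50 mM HEPES pH 7.5, 10 mM MgCl₂, 2 mM DTT, 0.0015% Brij35. Compound in 10-point DMSO dilution, run in duplicate. Enzyme preincubated with compound 10 min at room temperature. FAM-labeled peptide and ATP then added and reaction run at 28 °C for 1 h. Stopped with EDTA buffer; conversion turned into percent inhibition and fitted to a Hill equation for IC50.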

Chain of Epidermal growth factor receptor (P00533 whole entry): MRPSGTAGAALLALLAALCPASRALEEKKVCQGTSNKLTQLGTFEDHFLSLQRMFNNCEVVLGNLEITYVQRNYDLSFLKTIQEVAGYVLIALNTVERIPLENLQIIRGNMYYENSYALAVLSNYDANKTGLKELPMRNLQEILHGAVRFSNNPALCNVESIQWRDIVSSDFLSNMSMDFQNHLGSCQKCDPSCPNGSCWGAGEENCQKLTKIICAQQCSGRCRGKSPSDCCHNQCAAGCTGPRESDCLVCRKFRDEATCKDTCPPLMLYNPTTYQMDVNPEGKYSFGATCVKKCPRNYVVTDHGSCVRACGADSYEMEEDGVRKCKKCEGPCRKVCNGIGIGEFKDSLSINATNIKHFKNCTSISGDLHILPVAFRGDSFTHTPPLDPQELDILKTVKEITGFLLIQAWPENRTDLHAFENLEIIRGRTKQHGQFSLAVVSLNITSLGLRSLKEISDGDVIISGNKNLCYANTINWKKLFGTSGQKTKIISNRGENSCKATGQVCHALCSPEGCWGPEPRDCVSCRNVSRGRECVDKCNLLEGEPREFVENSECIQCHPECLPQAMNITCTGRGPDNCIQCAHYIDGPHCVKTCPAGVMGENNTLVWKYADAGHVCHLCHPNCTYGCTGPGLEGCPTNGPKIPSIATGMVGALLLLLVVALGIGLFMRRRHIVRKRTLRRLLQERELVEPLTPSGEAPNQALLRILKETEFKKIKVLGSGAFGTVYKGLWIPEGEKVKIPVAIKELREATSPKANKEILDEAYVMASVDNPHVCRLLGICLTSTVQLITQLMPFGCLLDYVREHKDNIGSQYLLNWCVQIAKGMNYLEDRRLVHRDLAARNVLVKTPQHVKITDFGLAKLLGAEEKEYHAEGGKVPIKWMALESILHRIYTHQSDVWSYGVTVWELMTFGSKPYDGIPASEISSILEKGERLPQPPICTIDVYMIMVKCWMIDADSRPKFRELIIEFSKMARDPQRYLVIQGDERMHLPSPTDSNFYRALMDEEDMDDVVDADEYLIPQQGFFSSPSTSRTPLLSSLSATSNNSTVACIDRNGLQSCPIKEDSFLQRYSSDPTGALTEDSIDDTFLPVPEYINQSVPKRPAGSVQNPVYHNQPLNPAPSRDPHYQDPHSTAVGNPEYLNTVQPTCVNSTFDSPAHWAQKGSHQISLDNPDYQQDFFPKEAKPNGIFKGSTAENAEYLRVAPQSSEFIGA

`COc1ncc(-c2ccc3ncnc(Nc4ccc(OCCCO)nc4)c3c2)cc1NS(=O)(=O)c1ccc(F)cc1F`: the IC50 in the experiment on MCF7 is 6.12 µM; in the experiment with HCT-116, 3.68 µM; in the experiment on A549, 9.36 µM.
On to `COc1ncc(-c2ccc3ncnc(Nc4cnn(CCC(=O)O)c4)c3c2)cc1NS(=O)(=O)c1ccc(F)cc1F`, for which the IC50 stood at 0.56 µM in the experiment with MCF7, 1.29 µM with HCT-116 and 3.84 µM in the experiment with A549.
The matching figures for `COc1ncc(-c2ccc3ncnc(Nc4cnn(CCCO)c4)c3c2)cc1NS(=O)(=O)c1ccc(F)cc1F`: 1.31 µM, 0.48 µM and 4.83 µM.
Turning to `COc1cc(Nc2ncnc3ccc(-c4cnc(OC)c(NS(=O)(=O)c5ccc(F)cc5F)c4)cc23)ccc1OCCO`, the IC50 was 2.26 µM in the experiment with MCF7, 5.72 µM with HCT-116 and 3.76 µM with A549.
The matching figures for `COc1ncc(-c2ccc3ncnc(Nc4ccc(OCCO)c(F)c4)c3c2)cc1NS(=O)(=O)c1ccc(F)cc1F`: 4.82 µM, 9.16 µM and 6.64 µM.
Take `COc1ncc(-c2ccc3nccc(-c4ccnnc4)c3c2)cc1NS(=O)(=O)c1ccc(F)cc1F` [OMIPALISIB]: the IC50 was found to be 0.03 µM with MCF7, 0.14 µM in the experiment with HCT-116 and 0.86 µM in the experiment with A549.
On to `COc1ncc(-c2ccc3ncnc(Nc4cnn(CCCO)c4)c3c2)cc1NS(C)(=O)=O`, for which the IC50 worked out at 0.73 µM with MCF7, 1.42 µM with HCT-116 and 3.6 µM in the experiment with A549.
On to `COc1ncc(-c2ccc3ncnc(Nc4ccc(OCCO)nc4)c3c2)cc1NS(C)(=O)=O`, for which the IC50 in the experiment on MCF7 is 3.08 µM; in the experiment on HCT-116, 5.36 µM; in the experiment on A549, 5.08 µM.
Regarding `COC(=O)CCn1cc(Nc2ncnc3ccc(-c4cnc(OC)c(NS(=O)(=O)c5ccc(F)cc5F)c4)cc23)cn1`, the IC50 in the experiment on MCF7 was 0.49 µM; in the experiment with HCT-116, 0.97 µM; in the experiment with A549, 2.99 µM.
For `COC(=O)Cn1cc(Nc2ncnc3ccc(-c4cnc(OC)c(NS(=O)(=O)c5ccc(F)cc5F)c4)cc23)cn1`, the figures for the IC50 in the experiment on MCF7, in the experiment on HCT-116 and in the experiment with A549 were 0.67 µM, 1.26 µM and 4.28 µM, respectively.
`COc1ncc(-c2ccc3ncnc(Nc4cnn(CC(=O)O)c4)c3c2)cc1NS(=O)(=O)c1ccc(F)cc1F`: the IC50 with MCF7 was found to be 0.7 µM; in the experiment with HCT-116 it was 1.54 µM; with A549, 5.2 µM.
Turning to `CCCCS(=O)(=O)Nc1cc(-c2ccc3ncnc(Nc4ccc(OCCO)nc4)c3c2)cnc1OC`, the IC50 in the experiment on MCF7 was more than 20 µM; in the experiment on HCT-116, more than 20 µM; in the experiment with A549, 13.3 µM.
On to `COc1ncc(-c2ccc3ncnc(Nc4ccc(OCCO)c(Cl)c4)c3c2)cc1NS(=O)(=O)c1ccc(F)cc1F`, for which the IC50 with MCF7 was found to be 3.74 µM; in the experiment on HCT-116, 7.32 µM; in the experiment on A549, 5.98 µM.
Turning to `COc1ncc(-c2ccc3ncnc(Nc4ccc(OCCO)nc4)c3c2)cc1NS(=O)(=O)c1ccc(F)cc1F`, the values for the IC50 with MCF7, in the experiment on HCT-116 and in the experiment on A549 were 4.3 µM, 2.34 µM and 4.12 µM, respectively.
For the compound `COc1ncc(-c2ccc3ncnc(Nc4ccc(OCCO)cc4)c3c2)cc1NS(C)(=O)=O`, the concentration for half-maximal inhibition (IC50) with MCF7 turned out to be 3.27 µM; in the experiment on HCT-116 it was 4.86 µM; with A549 it was 5.2 µM.
On to `COc1ncc(-c2ccc3ncnc(Nc4cnn(CCO)c4)c3c2)cc1NS(C)(=O)=O`, for which the IC50 in experiment [1] is 2.52 µM; in the experiment with MCF7, 0.77 µM; in the experiment with HCT-116, 1.49 µM; with A549, 8.22 µM.
Take `COc1ncc(-c2ccc3ncnc(Nc4ccc(OCCO)cc4)c3c2)cc1NS(=O)(=O)c1ccc(F)cc1F`: the IC50 in the experiment with MCF7 was found to be 1.65 µM; in the experiment on HCT-116, 1.06 µM; with A549, 2.69 µM.
